Data taken from ChEMBL document CHEMBL1128440 (J Med Chem, 1995).
“And” between values parts separate entries of the source, which are not always exact repeats. Equal entries are not always repeated.

Experiments:
[1] = target: T1, Progesterone receptor (Homo sapiens) (UniProt P06401); assay: Nonspecific binding affinity against progesterone receptor was estimated relative to compound R5020
T1 sequence (whole entry): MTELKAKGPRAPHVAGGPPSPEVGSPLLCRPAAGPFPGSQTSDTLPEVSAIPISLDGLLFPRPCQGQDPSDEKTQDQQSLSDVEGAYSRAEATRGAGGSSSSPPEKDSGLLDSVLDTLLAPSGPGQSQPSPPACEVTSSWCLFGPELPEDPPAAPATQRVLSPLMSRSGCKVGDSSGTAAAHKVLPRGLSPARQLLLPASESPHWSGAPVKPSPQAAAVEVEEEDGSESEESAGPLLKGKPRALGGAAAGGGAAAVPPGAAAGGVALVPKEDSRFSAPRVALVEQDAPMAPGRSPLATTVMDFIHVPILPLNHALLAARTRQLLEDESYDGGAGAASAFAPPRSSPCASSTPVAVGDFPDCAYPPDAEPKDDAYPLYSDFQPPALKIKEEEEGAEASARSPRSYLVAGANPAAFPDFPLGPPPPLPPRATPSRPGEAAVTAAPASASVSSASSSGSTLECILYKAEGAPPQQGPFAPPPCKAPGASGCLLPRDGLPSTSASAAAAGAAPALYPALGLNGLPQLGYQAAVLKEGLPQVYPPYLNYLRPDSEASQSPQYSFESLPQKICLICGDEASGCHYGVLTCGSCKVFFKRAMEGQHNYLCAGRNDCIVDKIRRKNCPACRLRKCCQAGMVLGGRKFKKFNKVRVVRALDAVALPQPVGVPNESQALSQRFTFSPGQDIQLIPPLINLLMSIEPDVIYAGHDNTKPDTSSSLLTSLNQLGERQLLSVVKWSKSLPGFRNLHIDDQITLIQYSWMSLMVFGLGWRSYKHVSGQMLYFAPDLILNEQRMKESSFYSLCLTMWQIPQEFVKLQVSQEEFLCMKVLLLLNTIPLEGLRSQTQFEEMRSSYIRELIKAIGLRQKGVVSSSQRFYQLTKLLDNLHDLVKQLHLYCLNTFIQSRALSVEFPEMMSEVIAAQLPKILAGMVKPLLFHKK

[2] = target: T1, Progesterone receptor (Homo sapiens); assay: Binding selectivity index as the ratio of RBA value to that of NSB value.
Outline: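 BSI calculated as the ratio of RBA to NSB.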

[3] = target: T1, Progesterone receptor (Homo sapiens); assay: Relative binding affinity against progesterone receptor at 0 degree Celsius determined in a competitive radiometric binding assay (R5020=100%).
Outline: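 Competitive radiometric binding at 0 °C against tritium-labeled R5020 as the standard (RBA = 100). Values are the average of two experiments.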

[4] = Partition coefficient (logP); type: physicochemical; details: octanol/water
Outline: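 log P(o/w) (octanol/water) estimated by a reversed-phase HPLC method.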

NSB [1]	logP [4]	logP ([4]; read-out: logP)	SMILES	BSI [2]	RBA [3]
1.69 and 2.08	4.76	4.56	CC(=O)[C@@]12OC(c3ccco3)O[C@@H]1CC1C3CCC4=CC(=O)CC[C@]4(C)C3CC[C@@]12C (stereo not given in full)	–	–
2.08 and 2.74	5.03	4.76	CC(=O)[C@@]12OC(C)(c3ccco3)O[C@@H]1CC1C3CCC4=CC(=O)CC[C@]4(C)C3CC[C@@]12C (stereo not given in full)	2 and < 1	–

SMILES	NSB [1]	logP [4]	logP ([4]; read-out: logP)	BSI [2]	RBA [3]
CC[C@@H]1C[C@H]2[C@@H]3CCC4=CC(=O)CC[C@@H]4[C@H]3CC[C@]2(C)[C@H]1C(=O)CO	0.97	–	–	206	200
